Values joined by “and” are separate entries in the source; they are usually repeats but may differ in a detail not shown here. Equal entries are not always repeated. One block for each molecule: values may come before it.
How the values were obtained:
5-HT1A receptors = details: cited from earlier work
brain 5-HT1A receptors [1] = assay: PET imaging of [11C]S14506 in monkey; format: in vivo, rhesus monkey
human 5-HT1A receptors = details: recombinant Chinese hamster ovary cells, room temperature; cited from earlier work
brain 5-HT1A receptors [2] = biological target: T1, brain 5-HT1A receptors (Rattus norvegicus, UniProt P19327); assay: PET imaging of [11C]S14506 in rat; format: in vivo, Sprague-Dawley rat; details: i.v.
T1 sequence (P19327 1-422): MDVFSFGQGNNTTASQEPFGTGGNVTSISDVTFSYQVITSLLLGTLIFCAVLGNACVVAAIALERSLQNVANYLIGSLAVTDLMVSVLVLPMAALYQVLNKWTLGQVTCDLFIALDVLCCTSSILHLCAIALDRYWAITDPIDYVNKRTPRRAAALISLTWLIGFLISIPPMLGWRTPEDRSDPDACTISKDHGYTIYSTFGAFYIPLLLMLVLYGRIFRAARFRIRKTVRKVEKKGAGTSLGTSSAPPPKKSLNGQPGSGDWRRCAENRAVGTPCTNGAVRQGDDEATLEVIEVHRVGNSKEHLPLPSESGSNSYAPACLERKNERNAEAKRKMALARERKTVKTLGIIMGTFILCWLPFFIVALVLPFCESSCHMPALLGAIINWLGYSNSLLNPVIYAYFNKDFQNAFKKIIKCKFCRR

Stability in whole blood = format: in vitro ADME; details: rat whole blood in vitro, 125 min, room temperature
Plasma protein binding = format: in vitro ADME; details: rat plasma
[3] = Distribution between blood components; format: in vitro ADME; details: rat, without hematocrit correction
Procedure, shortened: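 [18F]-labelled test compound (0.8 μCi) added to heparinized rat whole blood (from cardiac puncture) in duplicate tubes and incubated at room temperature for 27 min. Blood centrifuged at 1800 × g for 3 min, plasma separated, and all fractions γ-counted. Percent radioactivity in plasma and in cells reported without hematocrit correction.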

[4] = Emergence of radiometabolites in monkey plasma; format: in vivo, rhesus monkey; details: over the PET study
brain 5-HT1A receptors [5] = assay: PET imaging of [18F]S14506 in monkey; format: in vivo, rhesus monkey; details: absence of radioactivity accumulation in skull
[6] = Ex vivo biodistribution and radiometabolite composition of [18F]S14506 in rat; set-up: species or system Sprague-Dawley rat
[7] = Effect of cyclosporin A on rat plasma and brain levels of [18F]S14506; format: in vivo; details: 30 min after administration
[8] = Stability in sodium phosphate buffer; format: physicochemical; details: sodium phosphate buffer (0.15 M), room temperature, 2.5 h

Molecule: WAY-100635
Kd (5-HT1A receptors; read-out: Kd, 5-HT1A receptor affinity): 0.1 nM

Molecule: COc1ccc2cccc(N3CCN(CCNC(=O)c4ccc(F)cc4)CC3)c2c1 [S14506, 1-[2-(4-fluorobenzoylamino)ethyl]-4-(7-methoxynaphthyl)piperazine, reference compound]
time required for a 50% decrease in cerebellar radioactivity (brain 5-HT1A receptors [1]; monkey, cerebellar time-activity curves (non-specific binding)): > 32 min
off rate from human 5-HT1A receptors (human 5-HT1A receptors): 0.029 min⁻¹

Molecule: COc1ccccc1N1CCN(CCCCn2ncc(=O)n(C)c2=O)CC1 [[^11C]CUMI-101, [O-methyl-^11C]2-(4-(4-(2-methoxyphenyl)piperazin-1-yl)butyl)-4-methyl-1,2,4-triazine-3,5(2H,4H)dione]
Ki (5-HT1A receptors; read-out: Ki, 5-HT1A receptor affinity): 0.15 nM

Molecule: [11CH3]Oc1ccc2cccc(N3CCN(CCNC(=O)c4ccc(F)cc4)CC3)c2c1 [[^11C]S14506]
peak whole brain radioactivity (brain 5-HT1A receptors [2]; rat pre-treated with cyclosporin A 25 mg/kg): ~ 310 % SUV
peak whole brain radioactivity (brain 5-HT1A receptors [2]; rat pre-treated with cyclosporin A 50 mg/kg): ~ 350 % SUV
peak whole brain radioactivity (brain 5-HT1A receptors [2]; rat, baseline, at 2 min): 210 % SUV and ~ 210 % SUV
peak brain radioactivity (brain 5-HT1A receptors [1]; monkey pre-treated with tariquidar 4 mg/kg, i.v., 30 min before): 240 % SUV and ~ 240 % SUV
peak whole brain radioactivity (brain 5-HT1A receptors [1]; monkey, baseline, i.v., at 7 min): ~ 170 % SUV
unchanged radioligand after incubation with whole blood (Stability in whole blood): > 99.5%
free in plasma (plasma protein binding) (Plasma protein binding): 0.52%
whole blood distribution to cellular components [3]: 40.9%
whole blood distribution to plasma [3]: 59.1%
maximal share of the second (minor) radiometabolite in plasma radioactivity [4]: ≤ 3.1%

radiodefluorination (brain 5-HT1A receptors [5]): not radiodefluorinated
free in plasma (plasma protein binding) (Plasma protein binding): 0.61%
whole blood distribution to cellular components [3]: 25.8%
whole blood distribution to plasma [3]: 74.2%
Composition (%) of radioactivity, Cerebellum ([6]; 30 min after administration of [18F]S14506, n = 1 rat): 93.9%
Composition (%) of radioactivity, Remainder of brain ([6]; 30 min after administration of [18F]S14506, n = 2 rats): 97.2 ± 0.20%
Composition (%) of radioactivity, Plasma ([6]; 30 min after administration of [18F]S14506, n = 3 rats (mean ± SD)): 38.6 ± 0.17%
[18F]S14506 concentration (%SUV), Remainder of brain ([7]; Control): 141 %SUV
[18F]S14506 concentration (%SUV), Remainder of brain ([7]; Cyclosporin A treated (50 mg/kg, i.v.)): 211 %SUV
stability to incubation in buffer [8]: stable
Molecule: COc1ccc2cccc(N3CCN(CCNC(=O)c4ccc([18F])cc4)CC3)c2c1 [[^18F]S14506]

Reference: PMC2908029 (Current radiopharmaceuticals, 2010)
